Tests used:
[1] = tested on: SK-OV-3; experiment: Growth inhibition of human SKOV3 cells at 10 uM relative to control; type: functional; conditions: read-out: GI
Outline: (§1)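 Each cell line in a 60-line human tumour panel exposed to one 10 μM concentration. Growth inhibition percentage computed as 100 minus the percentage activity relative to control.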

[2] = tested on: OVCAR-5; experiment: Growth inhibition of human OVCAR5 cells at 10 uM relative to control; type: functional; conditions: read-out: GI; outline: as §1
[3] = tested on: UACC-62; experiment: Growth inhibition of human UACC62 cells at 10 uM relative to control; type: functional; conditions: read-out: GI
Outline: (§2)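 Single-dose screen across the 60-cell-line human tumor panel at 10 μM. Growth inhibition is reported as a percentage, taken as 100 minus the % growth relative to untreated control.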

[4] = tested on: MDA-MB-435; experiment: Growth inhibition of human MDA-MB-435 cells at 10 uM relative to control; type: functional; conditions: read-out: GI; outline: as §1
[5] = tested on: Malme-3M; experiment: Growth inhibition of human MALME-3M cells at 10 uM relative to control; type: functional; conditions: read-out: GI; outline: as §1
[6] = tested on: M14; experiment: Growth inhibition of human M14 cells at 10 uM relative to control; type: functional; conditions: read-out: GI; outline: as §1
[7] = tested on: U-251; experiment: Growth inhibition of human U251 cells at 10 uM relative to control; type: functional; conditions: read-out: GI; outline: as §2
[8] = tested on: SNB-19; experiment: Growth inhibition of human SNB19 cells at 10 uM relative to control; type: functional; conditions: read-out: GI; outline: as §2
[9] = tested on: SNB-75; experiment: Growth inhibition of human SNB75 cells at 10 uM relative to control; type: functional; conditions: read-out: GI; outline: as §2
[10] = tested on: SF-295; experiment: Growth inhibition of human SF295 cells at 10 uM relative to control; type: functional; conditions: read-out: GI; outline: as §1
[11] = tested on: SF-539; experiment: Growth inhibition of human SF539 cells at 10 uM relative to control; type: functional; conditions: read-out: GI; outline: as §1
[12] = tested on: SF-268; experiment: Growth inhibition of human SF268 cells at 10 uM relative to control; type: functional; conditions: read-out: GI; outline: as §1
[13] = tested on: KM12; experiment: Growth inhibition of human KM12 cells at 10 uM relative to control; type: functional; conditions: read-out: GI; outline: as §1
[14] = tested on: HCT-15; experiment: Growth inhibition of human HCT15 cells at 10 uM relative to control; type: functional; conditions: read-out: GI; outline: as §1
[15] = tested on: HCC 2998; experiment: Growth inhibition of human HCC2998 cells at 10 uM relative to control; type: functional; conditions: read-out: GI; outline: as §1
[16] = tested on: NCI-H522; experiment: Growth inhibition of human NCI-H522 cells at 10 uM relative to control; type: functional; conditions: read-out: GI; outline: as §1
[17] = tested on: NCI-H322M; experiment: Growth inhibition of human NCI-H322M cells at 10 uM relative to control; type: functional; conditions: read-out: GI; outline: as §1
[18] = tested on: HOP-62; experiment: Growth inhibition of human HOP62 cells at 10 uM relative to control; type: functional; conditions: read-out: GI; outline: as §1
[19] = tested on: EKVX; experiment: Growth inhibition of human EKVX cells at 10 uM relative to control; type: functional; conditions: read-out: GI; outline: as §1
[20] = tested on: RPMI-8226; experiment: Growth inhibition of human RPMI8226 cells at 10 uM relative to control; type: functional; conditions: read-out: GI; outline: as §1
[21] = tested on: CCRF-CEM; experiment: Growth inhibition of human CCRF-CEM cells at 10 uM relative to control; type: functional; conditions: read-out: GI; outline: as §1
[22] = tested on: T47D; experiment: Growth inhibition of human T47D cells at 10 uM relative to control; type: functional; conditions: read-out: GI; outline: as §2
[23] = tested on: BT-549; experiment: Growth inhibition of human BT549 cells at 10 uM relative to control; type: functional; conditions: read-out: GI; outline: as §1
[24] = tested on: PC-3; experiment: Growth inhibition of human PC3 cells at 10 uM relative to control; type: functional; conditions: read-out: GI; outline: as §1
[25] = tested on: UO-31; experiment: Growth inhibition of human UO31 cells at 10 uM relative to control; type: functional; conditions: read-out: GI; outline: as §2
[26] = tested on: TK-10; experiment: Growth inhibition of human TK10 cells at 10 uM relative to control; type: functional; conditions: read-out: GI; outline: as §2
[27] = tested on: CAKI-1; experiment: Growth inhibition of human CAKI-1 cells at 10 uM relative to control; type: functional; conditions: read-out: GI; outline: as §1
[28] = tested on: A498; experiment: Growth inhibition of human A498 cells at 10 uM relative to control; type: functional; conditions: read-out: GI; outline: as §1
[29] = tested on: OVCAR-4; experiment: Growth inhibition of human OVCAR4 cells at 10 uM relative to control; type: functional; conditions: read-out: GI; outline: as §1
[30] = tested on: OVCAR-3; experiment: Growth inhibition of human OVCAR3 cells at 10 uM relative to control; type: functional; conditions: read-out: GI; outline: as §1
[31] = tested on: SK-MEL-5; experiment: Growth inhibition of human SK-MEL-5 cells at 10 uM relative to control; type: functional; conditions: read-out: GI; outline: as §1
[32] = tested on: A549; experiment: Growth inhibition of human A549 cells at 10 uM relative to control; type: functional; conditions: read-out: GI; outline: as §1
[33] = tested on: MOLT-4; experiment: Growth inhibition of human MOLT4 cells at 10 uM relative to control; type: functional; conditions: read-out: GI; outline: as §1
[34] = tested on: K562; experiment: Growth inhibition of human K562 cells at 10 uM relative to control; type: functional; conditions: read-out: GI; outline: as §1
[35] = tested on: HL-60(TB); experiment: Growth inhibition of human HL-60(TB) cells at 10 uM relative to control; type: functional; conditions: read-out: GI
Outline: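 Single-dose screen at 10 μM across the 60-cell-line tumour panel. Percent growth inhibition = 100 minus percent growth activity relative to untreated control.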

[36] = species: Mus musculus; experiment: Protective index, ratio of TD50 for mouse to ED50 for pentylenetetrazol-induced seizure in mouse; type: functional
Outline: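 Mice. Index is TD50/ED50. TD50 is the dose causing minimal neurological toxicity in 50% of mice in the Chimney test. ED50 is the dose protecting 50% of mice against pentylenetetrazole-induced seizures. Both are estimated from testing at several doses.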

[37] = Toxicity in ip dose mouse assessed as mortality; type: organism-based; conditions: in vivo
Outline: (§3)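 In mice, LD50 is the dose causing 50% mortality. ED50 is the dose protecting 50% of mice against pentylenetetrazole-induced seizures. Therapeutic index = LD50/ED50.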

[38] = Therapeutic index, ratio of LD50 for mouse to ED50 for pentylenetetrazol-induced seizure in mouse; type: organism-based; conditions: in vivo, read-out: Ratio LD50/ED50; outline: as §3
[39] = Neurotoxicity in ip dosed mouse assessed as impaired motor coordination administered 30 mins prior to test by chimney test; type: toxicity, organism-based; conditions: in vivo
Outline: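 Mice, Chimney test. TD50 is the dose that produces minimal neurological toxicity (impaired motor coordination) in 50% of animals, estimated from testing at several doses.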

[40] = tested on: Mus musculus; experiment: Anticonvulsant activity in ip dosed mouse assessed as protection against pentylenetetrazol-induced seizure administered 30 min prior to pentylenetetrazol-challenge measured after 60 mins; type: functional
Outline: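 Mice received several doses for quantification. ED50 taken as the dose protecting 50% of mice against pentylenetetrazol-induced seizures.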

[41] = tested on: Mus musculus; experiment: Anticonvulsant activity in mouse assessed as protection against maximal electroshock-induced seizure at 1 mmol/kg, ip administered 30 min prior to maximal electroshock-challenge measured after 60 mins relative to control; type: functional
[42] = tested on: Mus musculus; experiment: Anticonvulsant activity in mouse assessed as protection against picrotoxin-induced seizure at 1 mmol/kg, ip administered 30 min prior to picrotoxin-challenge measured after 60 mins relative to control; type: functional
[43] = tested on: Mus musculus; experiment: Anticonvulsant activity in mouse assessed as protection against strychnine-induced seizure at 1 mmol/kg, ip administered 30 min prior to strychnine-challenge measured after 60 mins relative to control; type: functional
[44] = tested on: Mus musculus; experiment: Anticonvulsant activity in mouse assessed as protection against pentylenetetrazol-induced seizure at 1 mmol/kg, ip administered 30 min prior to pentylenetetrazol-challenge measured after 60 mins relative to control; type: functional
[45] = tested on: MDA-MB-231; experiment: Growth inhibition of human MDA-MB-231 cells at 10 uM relative to control; type: functional; conditions: read-out: GI; outline: as §1
[46] = tested on: MCF7; experiment: Growth inhibition of human MCF7 cells at 10 uM relative to control; type: functional; conditions: read-out: GI; outline: as §1
[47] = tested on: SN12C; experiment: Growth inhibition of human SN12C cells at 10 uM relative to control; type: functional; conditions: read-out: GI; outline: as §2
[48] = tested on: RXF 393; experiment: Growth inhibition of human RXF393 cells at 10 uM relative to control; type: functional; conditions: read-out: GI; outline: as §1
[49] = tested on: ACHN; experiment: Growth inhibition of human ACHN cells at 10 uM relative to control; type: functional; conditions: read-out: GI; outline: as §1

Compound: Cc1ccccc1-n1c(C)nc2cc(N)ccc2c1=S
- inhibition of growth at 10 µM [1]: 5%
- inhibition of growth at 10 µM [2]: 10%
- inhibition of growth at 10 µM [3]: 9%
- inhibition of growth at 10 µM [4]: 9.8%
- inhibition of growth at 10 µM [5]: 17%
- inhibition of growth at 10 µM [6]: 4%
- inhibition of growth at 10 µM [7]: 6%
- inhibition of growth at 10 µM [8]: 2%
- inhibition of growth at 10 µM [9]: 15.5%
- inhibition of growth at 10 µM [10]: 16.6%
- inhibition of growth at 10 µM [11]: 2%
- inhibition of growth at 10 µM [12]: 10.6%
- inhibition of growth at 10 µM [13]: 8.3%
- inhibition of growth at 10 µM [14]: 2.5%
- inhibition of growth at 10 µM [15]: 16.6%
- inhibition of growth at 10 µM [16]: 4%
- inhibition of growth at 10 µM [17]: 11.1%
- inhibition of growth at 10 µM [18]: 5.5%
- inhibition of growth at 10 µM [19]: 15.2%
- inhibition of growth at 10 µM [20]: 4%
- inhibition of growth at 10 µM [21]: 9.5%
- inhibition of growth at 10 µM [22]: 11%
- inhibition of growth at 10 µM [23]: 8%
- inhibition of growth at 10 µM [24]: 9.5%
- inhibition of growth at 10 µM [25]: 22%
- inhibition of growth at 10 µM [26]: 10%
- inhibition of growth at 10 µM [27]: 5%
- inhibition of growth at 10 µM [28]: 20%

Compound: Cc1ccccc1-n1c(C)nc2cc(N3C(=O)CSC3c3ccc(Cl)cc3)ccc2c1=O (stereo unspecified)
- inhibition of growth at 10 µM [1]: 29.2%
- inhibition of growth at 10 µM [29]: 5%
- inhibition of growth at 10 µM [30]: 5.2%
- inhibition of growth at 10 µM [3]: 18%
- inhibition of growth at 10 µM [31]: 4%
- inhibition of growth at 10 µM [4]: 7.7%
- inhibition of growth at 10 µM [9]: 7.6%
- inhibition of growth at 10 µM [11]: 5%
- inhibition of growth at 10 µM [32]: 12%
- inhibition of growth at 10 µM [19]: 4%
- inhibition of growth at 10 µM [20]: 9.2%
- inhibition of growth at 10 µM [33]: 39.1%
- inhibition of growth at 10 µM [34]: 8.4%
- inhibition of growth at 10 µM [21]: 11.3%
- inhibition of growth at 10 µM [35]: 6%
- Ratio TD50/ED50 [36]: 1.5
- LD50 [37]: 1040 µmol/kg
- selectivity ratio [38]: 2.53
- TD50 at 0.5 h [39]: 600 µmol/kg
- ED50 [40]: 410 µmol/kg
- Activity [41]: 100%
- Activity [42]: 75%
- Activity [43]: 0%
- Activity [44]: 100%
- inhibition of growth at 10 µM [22]: 4%
- inhibition of growth at 10 µM [45]: 23.7%
- inhibition of growth at 10 µM [46]: 5.2%
- inhibition of growth at 10 µM [24]: 8%
- inhibition of growth at 10 µM [25]: 15%
- inhibition of growth at 10 µM [47]: 5%
- inhibition of growth at 10 µM [48]: 3%
- inhibition of growth at 10 µM [27]: 3%
- inhibition of growth at 10 µM [49]: 3.5%

Source: ChEMBL document CHEMBL1955778, “Design and synthesis of novel 7-aminoquinazoline derivatives: antitumor and anticonvulsant activities” (Bioorg Med Chem Lett, 2012)
